Assay [1] has as its target Activin receptor type-1-like (Homo sapiens) (UniProt P37023). The assay is described as follows: Inhibition of wild-type human ACVRL1 (L164 to Q503 residues) expressed in Escherichia coli BL21 assessed as residual activity at 1000 nM after 30 mins by Kinomescan method relative to control. The method, boiled down:
(§1)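 Single-point screen at a fixed 1 µM, run within a 456-kinase DiscoveRx KINOMEscan panel. Each kinase's read-out is Percent Control, i.e. signal relative to a control without compound. Hits were scored by a Percent Control < 35 cut-off, and an S(35) selectivity score was calculated across the non-mutant kinases.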

Assay [2] deals with Calcium/calmodulin-dependent protein kinase type II subunit gamma (Homo sapiens) (UniProt Q13555). As to the kind of experiment: Inhibition of wild-type human partial length CAMK2G (R9 to A303 residues) expressed in Escherichia coli BL21 assessed as residual activity at 1000 nM after 30 mins by Kinomescan method relative to control.
Assay [3] addresses Ephrin type-A receptor 6 (Homo sapiens) (UniProt Q9UF33). As to the kind of experiment: Inhibition of wild-type human partial length EPHA6 (Y700 to E1046 residues) expressed in Escherichia coli BL21 assessed as residual activity at 1000 nM after 30 mins by Kinomescan method relative to control.
In assay [4] the test system is Receptor-type tyrosine-protein kinase FLT3 (Homo sapiens), P36888 [D835H]. The assay is described as follows: Inhibition of human partial length FLT3 D835H mutant (V592 to Y969 residues) expressed in Escherichia coli BL21 assessed as residual activity at 1000 nM after 30 mins by Kinomescan method relative to control. The method, boiled down: (§2)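 KINOMEscan binding panel of 456 kinases, with the test compound at a single concentration of 1 µM. Read-out is Percent Control.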

For another assay, the species on record is Homo sapiens. As to the kind of experiment: Inhibition of human partial length FLT3 ITD/F691L double mutant expressed in Escherichia coli BL21 assessed as residual activity at 1000 nM after 30 mins by Kinomescan method relative to control. The gist of the method: as §2
The target of assay [5] is Beta-adrenergic receptor kinase 1 (Homo sapiens) (UniProt P25098). The assay is described as follows: Inhibition of wild-type human full length GRK2 (M1 to L689 residues) expressed in HEK293 cells assessed as residual activity at 1000 nM after 30 mins by Kinomescan method relative to control. Type of assay: cell-based. The method, boiled down:
(§3)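 Single-concentration screen at 1 µM across a 456-kinase KINOMEscan panel. The read-out is Percent Control for each kinase.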

Assay [6] deals with Inhibitor of nuclear factor kappa-B kinase subunit epsilon (Homo sapiens) (UniProt Q14164). As to the kind of experiment: Inhibition of wild-type human full length IKK-epsilon (M1 to V716 residues) expressed in HEK293 cells assessed as residual activity at 1000 nM after 30 mins by Kinomescan method relative to control. Format: cell-based. The method, boiled down: as §3
Assay [7] deals with Mast/stem cell growth factor receptor Kit (Homo sapiens), P10721 [D816H]. The assay is described as follows: Inhibition of human partial length KIT D816H mutant (I571 to D952 residues) expressed in HEK293 cells assessed as residual activity at 1000 nM after 30 mins by Kinomescan method relative to control. Format: cell-based. The method, boiled down:
as §2

In assay [8] the target is Mitogen-activated protein kinase kinase kinase kinase 4 (Homo sapiens) (UniProt O95819). The assay is described as follows: Inhibition of wild-type human partial length MAP4K4 (M1 to R310 residues) expressed in Escherichia coli BL21 assessed as residual activity at 1000 nM after 30 mins by Kinomescan method relative to control.
Assay [9] has as its target Dual specificity mitogen-activated protein kinase kinase 1 (Homo sapiens) (UniProt Q02750). The assay is described as follows: Inhibition of wild-type human full length MEK1 (M1 to V393 residues) expressed in HEK293 cells assessed as residual activity at 1000 nM after 30 mins by Kinomescan method relative to control. Format: cell-based. The gist of the method:
as §3

The target of assay [10] is Myosin light chain kinase, smooth muscle (Homo sapiens) (UniProt Q15746). The assay is described as follows: Inhibition of wild-type human full length MYLK (M854 to E1845 residues) expressed in HEK293 cells assessed as residual activity at 1000 nM after 30 mins by Kinomescan method relative to control. Type of assay: cell-based. The gist of the method:
as §3

The target of assay [11] is Serine/threonine-protein kinase 38 (Homo sapiens) (UniProt Q15208). The assay is described as follows: Inhibition of wild-type human partial length NDR1 (N33 to E449 residues) expressed in HEK293 cells assessed as residual activity at 1000 nM after 30 mins by Kinomescan method relative to control. Type of assay: cell-based.
Assay [12] addresses Serine/threonine-protein kinase PAK 4 (Homo sapiens) (UniProt O96013). As to the kind of experiment: Inhibition of wild-type human partial length PAK4 (Q144 to R438 residues) expressed in Escherichia coli BL21 assessed as residual activity at 1000 nM after 30 mins by Kinomescan method relative to control.
Assay [13] addresses Serine/threonine-protein kinase PAK 5 (Homo sapiens) (UniProt Q9P286). As to the kind of experiment: Inhibition of wild-type human partial length PAK7 (Y400 to H719 residues) expressed in Escherichia coli BL21 assessed as residual activity at 1000 nM after 30 mins by Kinomescan method relative to control.
Assay [14] relates to Plasmodium falciparum. The assay is described as follows: Inhibition of wild-type Plasmodium falciparum full length CDPK1 (M1 to S524 residues) expressed in HEK293 cells assessed as residual activity at 1000 nM after 30 mins by Kinomescan method relative to control. Format: cell-based. The gist of the method: as §1
Assay [15] relates to Plasmodium falciparum. As to the kind of experiment: Inhibition of wild-type Plasmodium falciparum full length PK5 (M1 to N288 residues) expressed in HEK293 cells assessed as residual activity at 1000 nM after 30 mins by Kinomescan method relative to control. Format: cell-based. The method, boiled down: as §1
The target in assay [16] is 1-phosphatidylinositol 3-phosphate 5-kinase (Homo sapiens) (UniProt Q9Y2I7). The assay is described as follows: Inhibition of wild-type human partial length PIKFYVE (F1512 to C2098 residues) expressed in HEK293 cells assessed as residual activity at 1000 nM after 30 mins by Kinomescan method relative to control. Type of assay: cell-based.
Assay [17] concerns Proto-oncogene tyrosine-protein kinase receptor Ret (Homo sapiens), P07949 [M918T]. As to the kind of experiment: Inhibition of human partial length RET M918T mutant (E713 to D1014 residues) expressed in Escherichia coli BL21 assessed as residual activity at 1000 nM after 30 mins by Kinomescan method relative to control. The method, boiled down:
as §1

In assay [18] the target is Ribosomal protein S6 kinase alpha-2 (Homo sapiens) (UniProt Q15349). As to the kind of experiment: Inhibition of wild-type human partial length N-terminal RSK2 kinase domain 1 (M1 to D394 residues) expressed in HEK293 cells assessed as residual activity at 1000 nM after 30 mins by Kinomescan method relative to control. Type of assay: cell-based.
The target of assay [19] is Dual specificity protein kinase TTK (Homo sapiens) (UniProt P33981). The assay is described as follows: Inhibition of wild-type human partial length TTK (N505 to V798 residues) expressed in Escherichia coli BL21 assessed as residual activity at 1000 nM after 30 mins by Kinomescan method relative to control.
In assay [20] the target is Tyrosine-protein kinase TXK (Homo sapiens) (UniProt P42681). The assay is described as follows: Inhibition of wild-type human partial length TXK (L238 to W527 residues) expressed in Escherichia coli BL21 assessed as residual activity at 1000 nM after 30 mins by Kinomescan method relative to control.
The target of assay [21] is Serine/threonine-protein kinase VRK2 (Homo sapiens) (UniProt Q86Y07). The assay is described as follows: Inhibition of wild-type human partial length VRK2 (M1 to T336 residues) expressed in HEK293 cells assessed as residual activity at 1000 nM after 30 mins by Kinomescan method relative to control. Format: cell-based.

Sequence of Activin receptor type-1-like (Homo sapiens) (P37023 whole entry, the tested form may be a part): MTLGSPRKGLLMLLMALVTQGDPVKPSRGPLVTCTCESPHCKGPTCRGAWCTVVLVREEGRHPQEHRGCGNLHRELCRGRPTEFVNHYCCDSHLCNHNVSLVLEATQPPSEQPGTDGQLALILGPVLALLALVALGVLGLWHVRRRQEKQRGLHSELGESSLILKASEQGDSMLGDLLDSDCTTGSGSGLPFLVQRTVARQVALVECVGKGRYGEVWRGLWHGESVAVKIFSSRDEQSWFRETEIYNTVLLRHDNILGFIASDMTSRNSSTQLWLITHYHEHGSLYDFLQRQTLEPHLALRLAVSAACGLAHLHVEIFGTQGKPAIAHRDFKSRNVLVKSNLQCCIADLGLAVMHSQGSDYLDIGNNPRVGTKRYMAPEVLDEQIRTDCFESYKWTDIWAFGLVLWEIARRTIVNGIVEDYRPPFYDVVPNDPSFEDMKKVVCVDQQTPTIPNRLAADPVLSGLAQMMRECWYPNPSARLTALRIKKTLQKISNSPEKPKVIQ
Sequence of Myosin light chain kinase, smooth muscle (Homo sapiens) (Q15746 whole entry, the tested form may be a part): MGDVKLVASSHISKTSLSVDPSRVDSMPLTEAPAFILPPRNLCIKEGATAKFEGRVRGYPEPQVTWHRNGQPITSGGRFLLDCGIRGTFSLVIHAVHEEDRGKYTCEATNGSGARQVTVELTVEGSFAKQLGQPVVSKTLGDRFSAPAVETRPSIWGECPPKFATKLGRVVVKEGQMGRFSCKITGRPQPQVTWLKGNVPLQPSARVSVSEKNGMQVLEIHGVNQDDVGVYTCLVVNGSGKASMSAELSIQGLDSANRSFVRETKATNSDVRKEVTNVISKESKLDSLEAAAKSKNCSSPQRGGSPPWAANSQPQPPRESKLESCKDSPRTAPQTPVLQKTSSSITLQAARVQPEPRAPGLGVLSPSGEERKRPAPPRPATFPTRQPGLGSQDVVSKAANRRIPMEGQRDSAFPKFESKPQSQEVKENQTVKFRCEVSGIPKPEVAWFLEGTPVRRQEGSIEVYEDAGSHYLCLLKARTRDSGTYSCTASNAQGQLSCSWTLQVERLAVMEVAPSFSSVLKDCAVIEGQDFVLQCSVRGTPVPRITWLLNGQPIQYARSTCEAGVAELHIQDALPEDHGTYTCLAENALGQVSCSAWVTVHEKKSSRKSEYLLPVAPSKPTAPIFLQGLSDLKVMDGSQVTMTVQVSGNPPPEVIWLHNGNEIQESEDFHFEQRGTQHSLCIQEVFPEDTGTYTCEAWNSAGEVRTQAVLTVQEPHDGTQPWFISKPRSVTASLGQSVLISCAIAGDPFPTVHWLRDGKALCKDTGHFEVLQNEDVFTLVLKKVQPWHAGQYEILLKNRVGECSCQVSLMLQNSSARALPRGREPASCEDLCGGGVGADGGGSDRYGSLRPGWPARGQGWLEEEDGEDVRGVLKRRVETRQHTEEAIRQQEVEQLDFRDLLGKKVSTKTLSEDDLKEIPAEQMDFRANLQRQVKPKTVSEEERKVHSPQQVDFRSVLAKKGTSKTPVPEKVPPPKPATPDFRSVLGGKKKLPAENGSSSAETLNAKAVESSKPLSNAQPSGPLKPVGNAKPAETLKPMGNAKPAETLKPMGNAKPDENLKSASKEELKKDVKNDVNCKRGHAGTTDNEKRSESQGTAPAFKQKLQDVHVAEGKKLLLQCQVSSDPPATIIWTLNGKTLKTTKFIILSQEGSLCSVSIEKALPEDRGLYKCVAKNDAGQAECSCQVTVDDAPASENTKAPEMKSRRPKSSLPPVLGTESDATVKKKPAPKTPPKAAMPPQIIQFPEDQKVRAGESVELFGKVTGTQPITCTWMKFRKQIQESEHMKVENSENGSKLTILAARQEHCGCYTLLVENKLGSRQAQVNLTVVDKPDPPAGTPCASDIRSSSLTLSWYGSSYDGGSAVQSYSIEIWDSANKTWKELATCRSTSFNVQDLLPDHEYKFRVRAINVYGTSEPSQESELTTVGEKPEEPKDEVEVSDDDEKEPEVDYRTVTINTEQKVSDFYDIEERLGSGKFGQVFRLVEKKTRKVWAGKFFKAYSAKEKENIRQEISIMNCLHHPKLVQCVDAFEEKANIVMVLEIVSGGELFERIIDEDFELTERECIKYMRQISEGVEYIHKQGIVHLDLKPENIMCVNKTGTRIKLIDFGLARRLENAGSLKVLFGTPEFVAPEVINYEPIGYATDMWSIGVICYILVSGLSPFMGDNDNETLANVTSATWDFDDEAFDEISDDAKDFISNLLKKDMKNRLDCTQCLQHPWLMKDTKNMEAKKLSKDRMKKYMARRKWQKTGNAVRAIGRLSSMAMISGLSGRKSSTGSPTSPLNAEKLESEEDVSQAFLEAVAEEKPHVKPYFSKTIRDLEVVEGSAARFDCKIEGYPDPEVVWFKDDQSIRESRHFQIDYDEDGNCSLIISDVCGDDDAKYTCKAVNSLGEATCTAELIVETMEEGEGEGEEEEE
Sequence of Proto-oncogene tyrosine-protein kinase receptor Ret (Homo sapiens), P07949 [M918T] (P07949 whole entry M918T, the tested form may be a part): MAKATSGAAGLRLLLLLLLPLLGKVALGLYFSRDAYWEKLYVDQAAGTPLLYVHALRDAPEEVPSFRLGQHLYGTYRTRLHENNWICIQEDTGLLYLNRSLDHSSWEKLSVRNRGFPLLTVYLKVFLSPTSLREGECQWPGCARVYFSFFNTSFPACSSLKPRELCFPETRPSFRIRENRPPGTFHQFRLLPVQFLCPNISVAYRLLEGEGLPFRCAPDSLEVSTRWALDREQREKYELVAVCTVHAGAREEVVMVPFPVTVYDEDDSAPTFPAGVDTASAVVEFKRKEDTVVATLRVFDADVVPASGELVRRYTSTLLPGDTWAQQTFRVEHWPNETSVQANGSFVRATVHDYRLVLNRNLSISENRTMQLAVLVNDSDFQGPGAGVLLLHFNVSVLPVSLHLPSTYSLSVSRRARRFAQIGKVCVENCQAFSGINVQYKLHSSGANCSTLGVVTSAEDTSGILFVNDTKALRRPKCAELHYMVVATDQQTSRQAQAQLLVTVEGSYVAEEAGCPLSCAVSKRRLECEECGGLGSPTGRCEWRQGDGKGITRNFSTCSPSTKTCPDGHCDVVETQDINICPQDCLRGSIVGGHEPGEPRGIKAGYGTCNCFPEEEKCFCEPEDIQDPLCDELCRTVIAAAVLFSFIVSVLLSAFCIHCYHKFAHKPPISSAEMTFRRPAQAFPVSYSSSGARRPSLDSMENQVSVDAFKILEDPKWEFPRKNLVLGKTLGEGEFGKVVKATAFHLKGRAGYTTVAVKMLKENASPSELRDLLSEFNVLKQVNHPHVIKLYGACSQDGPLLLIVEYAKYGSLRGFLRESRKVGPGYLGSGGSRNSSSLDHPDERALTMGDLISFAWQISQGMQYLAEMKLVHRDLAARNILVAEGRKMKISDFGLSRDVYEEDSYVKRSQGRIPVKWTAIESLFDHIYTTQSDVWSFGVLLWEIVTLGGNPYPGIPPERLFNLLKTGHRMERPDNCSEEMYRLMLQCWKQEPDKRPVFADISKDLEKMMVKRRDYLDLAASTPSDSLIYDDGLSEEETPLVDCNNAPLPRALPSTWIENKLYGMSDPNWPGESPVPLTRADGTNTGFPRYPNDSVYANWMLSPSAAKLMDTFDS
Sequence of Tyrosine-protein kinase TXK (Homo sapiens) (P42681 whole entry, the tested form may be a part): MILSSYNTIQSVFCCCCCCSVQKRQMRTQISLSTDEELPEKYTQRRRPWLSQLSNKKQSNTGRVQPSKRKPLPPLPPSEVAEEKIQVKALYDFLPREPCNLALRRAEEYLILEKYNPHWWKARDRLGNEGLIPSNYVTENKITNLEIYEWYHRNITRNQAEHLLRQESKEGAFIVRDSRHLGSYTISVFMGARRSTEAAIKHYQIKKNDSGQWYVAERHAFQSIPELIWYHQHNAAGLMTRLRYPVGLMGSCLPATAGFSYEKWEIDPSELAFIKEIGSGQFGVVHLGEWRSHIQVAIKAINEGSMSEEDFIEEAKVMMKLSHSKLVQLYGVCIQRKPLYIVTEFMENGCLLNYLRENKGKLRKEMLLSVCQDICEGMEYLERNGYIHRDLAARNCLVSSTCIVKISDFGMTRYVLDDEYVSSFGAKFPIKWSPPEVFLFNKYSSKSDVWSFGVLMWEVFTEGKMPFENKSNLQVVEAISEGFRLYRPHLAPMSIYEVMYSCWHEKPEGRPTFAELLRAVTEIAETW
Sequence of Inhibitor of nuclear factor kappa-B kinase subunit epsilon (Homo sapiens) (Q14164 whole entry, the tested form may be a part): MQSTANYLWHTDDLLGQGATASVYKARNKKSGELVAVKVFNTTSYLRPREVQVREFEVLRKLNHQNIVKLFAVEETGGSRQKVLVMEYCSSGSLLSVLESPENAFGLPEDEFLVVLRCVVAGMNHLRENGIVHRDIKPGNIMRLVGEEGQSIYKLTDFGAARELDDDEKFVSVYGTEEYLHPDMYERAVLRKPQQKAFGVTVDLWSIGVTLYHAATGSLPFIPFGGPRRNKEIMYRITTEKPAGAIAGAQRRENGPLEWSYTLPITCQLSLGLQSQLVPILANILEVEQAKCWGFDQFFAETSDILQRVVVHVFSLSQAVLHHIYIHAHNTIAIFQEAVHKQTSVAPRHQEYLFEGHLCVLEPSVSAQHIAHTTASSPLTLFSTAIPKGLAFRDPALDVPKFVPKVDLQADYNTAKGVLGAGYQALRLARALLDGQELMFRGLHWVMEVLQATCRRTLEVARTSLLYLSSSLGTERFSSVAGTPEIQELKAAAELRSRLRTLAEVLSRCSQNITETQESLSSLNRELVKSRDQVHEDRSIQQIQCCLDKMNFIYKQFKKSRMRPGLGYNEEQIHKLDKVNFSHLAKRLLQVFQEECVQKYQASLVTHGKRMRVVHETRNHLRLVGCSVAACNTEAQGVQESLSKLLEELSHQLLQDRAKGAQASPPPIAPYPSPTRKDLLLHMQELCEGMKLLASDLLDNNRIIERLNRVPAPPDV

For `COc1cc(OC)c(Cl)c(N2Cc3cnc(Nc4ccc(F)cc4)nc3N(C3CCN(C(=O)/C=C/CN(C)C)CC3)C2=O)c1Cl`, the Activity in [1] amounted to 100%; in assay [2] it was 100%; in [3] it was 100%; in assay [4] it was 100%; in the assay filed under Homo sapiens, 90%; in assay [5], 87%. Also, the Activity turned out to be 100% in [6]; 66% in assay [7]; 100% in assay [8]; 100% in assay [9]; 100% in [10]; 100% in assay [11]. The Activity was determined as 100% in [12]; 88% in assay [13]; 100% in the assay on Plasmodium falciparum [14]; 100% in the assay with Plasmodium falciparum [15]; 95% in assay [16]; 7.1% in assay [17]. In addition, the Activity in assay [18] came to 89%; in assay [19], 86%; in assay [20], 99%; in assay [21], 100%.

These data come from ChEMBL document CHEMBL4043093, “2-Oxo-3, 4-dihydropyrimido[4, 5-d]pyrimidinyl derivatives as new irreversible pan fibroblast growth factor receptor (FGFR) inhibitors” (Eur J Med Chem, 2017).
